Reference: ChEMBL document CHEMBL4118197, “The discovery and preclinical evaluation of BMS-707035, a potent HIV-1 integrase strand transfer inhibitor” (Bioorg Med Chem Lett, 2018)

How the values were obtained:
[1] = Clearance in Sprague-Dawley rat at 1 mg/kg, iv after 4 hrs; format: ADME, organism-based; details: in vivo
In short: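 Male Sprague-Dawley rats given 1 mpk IV in PEG400/ethanol (90:10); blood sampled at 5 and 30 min and 1, 2 and 4 h post-dose; clearance from plasma profile.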

[2] = target: Human immunodeficiency virus type 1 integrase (Human immunodeficiency virus 1, UniProt Q7ZJM1); test: Inhibition of HIV1 integrase strand transfer activity
Human immunodeficiency virus type 1 integrase, sequence (Q7ZJM1 whole entry): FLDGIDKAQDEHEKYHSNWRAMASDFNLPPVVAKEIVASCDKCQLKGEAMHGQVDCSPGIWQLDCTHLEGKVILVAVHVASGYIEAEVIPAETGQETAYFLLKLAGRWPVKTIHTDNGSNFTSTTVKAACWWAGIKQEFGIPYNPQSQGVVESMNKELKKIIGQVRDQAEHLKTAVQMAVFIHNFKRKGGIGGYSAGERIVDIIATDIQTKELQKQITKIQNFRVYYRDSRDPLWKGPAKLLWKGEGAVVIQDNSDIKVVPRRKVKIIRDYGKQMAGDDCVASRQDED

Which clearance [1] does the source give for `Cc1cc(CNC(=O)c2nc3n(c(=O)c2O)CCOC3(C)C)ccc1F` here?
Its clearance is 11 mL/min/kg.

What about the IC50 [2] of the same molecule?
Its IC50 is 3 nM.
